Experimental data as given in ChEMBL document CHEMBL2157970, “New prenylated isoflavonoids as protein tyrosine phosphatase 1B (PTP1B) inhibitors from Erythrina addisoniae” (Bioorg Med Chem, 2012).

What was measured:
[1] = target: T1, Tyrosine-protein phosphatase non-receptor type 1 (Homo sapiens, UniProt P18031); experiment: Inhibition of human recombinant PTP1B using p-nitrophenyl phosphate as substrate after 30 mins
T1 sequence (P18031 whole entry): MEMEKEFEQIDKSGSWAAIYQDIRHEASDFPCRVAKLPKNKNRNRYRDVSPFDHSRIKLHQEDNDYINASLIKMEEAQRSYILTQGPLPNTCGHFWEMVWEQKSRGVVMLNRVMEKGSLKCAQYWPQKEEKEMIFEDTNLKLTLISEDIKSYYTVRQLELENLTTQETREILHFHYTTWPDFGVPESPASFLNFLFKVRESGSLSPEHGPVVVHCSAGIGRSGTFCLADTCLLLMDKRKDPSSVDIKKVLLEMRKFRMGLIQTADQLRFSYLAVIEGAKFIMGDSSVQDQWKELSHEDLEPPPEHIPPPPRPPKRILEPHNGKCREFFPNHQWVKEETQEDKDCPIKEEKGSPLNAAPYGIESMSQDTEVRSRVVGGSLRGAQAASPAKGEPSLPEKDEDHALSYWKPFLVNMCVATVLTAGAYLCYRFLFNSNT
How it was run: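 Human recombinant enzyme (0.05–0.1 µg) with 2 mM p-NPP in 50 mM citrate pH 6.0, 0.1 M NaCl, 1 mM EDTA, 1 mM DTT, 37 °C for 30 min. IC50 by regression, mean ± SD of three replicates.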

MDA-MB-231 [2] = experiment: Ratio of tamoxifen IC50 to compound IC50 for human MDA-MB-231 cells; type: functional
NCI/ADR-RES = experiment: Ratio of tamoxifen IC50 to compound IC50 for human MCF7/ADR cells; type: functional
MCF7 = experiment: Cytotoxicity against human MCF7 cells after 48 hrs by MTT assay; type: functional, cell-based
How it was run: (§1)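 Cells kept in DMEM with 10% heat-inactivated FBS, 4.5 g/L D-glucose, sodium pyruvate and L-glutamine at 37 °C, 5% CO2. Seeded at 1 × 10^4 cells/well, left to adhere 24 h, then exposed 48 h to a range of concentrations at 0.05% (v/v) DMSO final. MTT added for 4 h, absorbance at 550 nm. Viability taken relative to control wells; IC50 from triplicates, mean ± SD.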

[3] = Cytotoxicity against human MCF7/ADR cells after 48 hrs by MTT assay; type: functional, cell-based, NCI/ADR-RES; how it was run: as §1
MDA-MB-231 [4] = experiment: Cytotoxicity against human MDA-MB-231 cells after 48 hrs by MTT assay; type: functional, cell-based; how it was run: as §1
[5] = Homo sapiens, MCF7, 48 h, read-out: IC50
[6] = Homo sapiens, NCI/ADR-RES, 48 h, read-out: IC50
[7] = Homo sapiens, MDA-MB-231, 48 h, read-out: IC50

Compound | IC50 [1] [µM] | Ratio IC50 (MDA-MB-231 [2]) | Ratio IC50 (NCI/ADR-RES) | IC50 (MCF7; [5]) [µM] | IC50 [3, 6] [µM] | IC50 (MDA-MB-231 [4]; [7]) [µM] | IC50 (MCF7; mcf7) | IC50 ([3]; nci/adr-res) | IC50 (MDA-MB-231 [4]; mda-mb-231)
CC(C)=CCc1cc(-c2coc3c(CC=C(C)C)c(O)ccc3c2=O)ccc1O [ERYSUBIN F] | 7.8 |  |  |  |  |  |  |  | 
CC(C)=CCc1c2c(c(O)c3c(=O)c(-c4ccc(O)cc4)coc13)CC(C(C)(C)O)O2 (centres undefined) [ECHRENONE B10] | 24.2 | >3 | 1.93 | 4.32 | 5.76 | 3.97 |  |  | 
COC(c1c2c(c(O)c3c(=O)c(-c4ccc(O)cc4)coc13)C=CC(C)(C)O2)C(O)C(C)(C)O (centres undefined) [ERYTHRADDISON I] | > 30 |  |  |  |  |  | Not Active | Not Active | Not Active
COc1ccc([C@H]2COc3cc(O)cc(O)c3C2=O)cc1CC=C(C)C [ERYTHRADDISON III] | 4.6 |  |  | 6.84 | 9.22 | 6.92 |  |  | 
CC/C(=C(\c1ccccc1)c1ccc(OCCN(C)C)cc1)c1ccccc1 [TAMOXIFEN] |  |  |  | 11.4 |  |  |  |  | 
COc1cc2c(cc1[C@H]1COc3cc(O)cc(O)c3C1=O)C=CC(C)(C)O2 [ERYTHRADDISON IV] | 13.8 |  |  | 11 | 6.06 | 6.34 |  |  | 
CC(C)=CCc1cc2c(=O)c(-c3ccc(O)cc3O)coc2c(CC=C(C)C)c1O [ERYTHRADDISON II] | 17.4 |  |  | 11.4 | 6.75 | 4.57 |  |  | 
